# Results collected from several papers.
# Compare with care: the assays were run in different laboratories.
# ABL1: Tyrosine-protein kinase ABL1 (ABL1, Homo sapiens, UniProt P00519)
SMILES,target,effect on,mode,method,concentration,quantity,value
Cc1nn(C)cc1-c1nc2c(N3CCN(Cc4ccc(Cl)cc4)CC3)c(Cl)cnc2[nH]1,"Tyrosine-protein kinase ABL1, phosphorylated (ABL1, Homo sapiens, UniProt P00519)",binding,,competition with immobilised ligand,1 µM,remaining binding,100%
C#Cc1n[nH]c2c(-c3cn([C@@H](C)c4ccccc4)c(=O)[nH]c3=O)cc(F)cc12,ABL1,enzyme activity,inhibitor,,0.1 µM,inhibition,-2.2%
CC(C)(C)c1cc(C=C(C#N)C#N)cc(Br)c1O,ABL1,enzyme activity,inhibitor,,0.5 µM,remaining activity,59.8%
C#Cc1n[nH]c2c(-c3cn(C(C)c4ccccn4)c(=O)[nH]c3=O)cc(F)cc12 (stereo not drawn),ABL1,enzyme activity,inhibitor,,1 µM,inhibition,-8.5%
Cn1cncc1[C@@](O)(COc1ccc(C#N)cc1-c1ccc(OC(F)(F)F)cc1)c1ccc(C#N)cc1,"Tyrosine-protein kinase ABL1, non-phosphorylated (ABL1, Homo sapiens, UniProt P00519, Q252H)",cell-free assay,,competition with immobilised ligand,1 µM,remaining binding,76%
Cn1cc(-c2cccc(N3CCc4c(sc5c4CC(C)(C)C5)C3=O)c2CO)cc(Nc2ccncn2)c1=O,ABL1,enzyme activity,inhibitor,,1 µM,inhibition,-1%
Nc1ncc(-c2nc(N3CCOCC3)nc(N3CCOCC3)n2)c(C(F)F)n1,"Tyrosine-protein kinase ABL1, non-phosphorylated (ABL1, Homo sapiens, UniProt P00519, T315I)",binding,,competition with immobilised ligand,10 µM,remaining binding,89%
Cn1cc(-c2cc(F)cc(N3CCn4c(cc5c4CCCC5)C3=O)c2CO)cc(Nc2ccc(N3CCN(C4COC4)CC3)cn2)c1=O,"Tyrosine-protein kinase ABL1 (ABL1, Homo sapiens, UniProt P00519, Y253F)",enzyme activity,inhibitor,,0.1 µM,inhibition,3%
N#CC1(c2ccccn2)CCN(Cc2cc(C(=O)O)c(=O)n3ccccc23)CC1,"Tyrosine-protein kinase ABL1, phosphorylated (ABL1, Homo sapiens, UniProt P00519, H396P)",cell-free assay,,competition with immobilised ligand,1 µM,remaining binding,91%
